In the library only some 1.4% were active in any assay of this set; here they are far more common.
PG9 Ab binder: binders of HIV-1 gp120 antibody PG9, primary screen, biochemical, TR-FRET; HIV-1 gp120 / PG9 antibody interaction; TR-FRET gp120-PG9 antibody binding; inhibition, % at 6.7 µM; 0.43% of 360,000 active; in the data active = inhibition above about 8.5%
NR2E3 ag-1: inhibitors of NR2E3-RetCOR corepressor binding, primary screen, NR2E3 agonist project, biochemical, TR-FRET, GST-NR2E3, biotin-RetCOR; AID 2300, 2010; 1536-well; 0.12% of 320,000 active; inhibition of corepressor binding, % at 4.78 µM;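 active = percent inhibition above the cutoff of mean plus 3 SD of all tested compounds, set per screening campaign, cut at about 20% in these data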;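 also: 0% = DMSO wells and 100% = biotin wells as full block of FRET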
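System: GST-tagged NR2E3 plus biotinylated RetCOR corepressor; Buffer or medium: pH 7.5 Tris-based buffer; Probe or stimulus: RetCOR corepressor, biotinylated, 7 nM; Doses: compound at 4.8 µM, single dose; Schedule: 5 h incubation at 4 °C; Technique: time-resolved FRET; Evaluation: percent inhibition of TR-FRET ratio; Replication: one well per compound, singlicate testing.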
NR2E3 ag-2: NR2E3 agonists in two-hybrid cells, primary screen, cell-based, luminescence, CHO-S, Gal4-NCOR/VP16-NR2E3 | Photoreceptor-specific nuclear receptor (Homo sapiens), Q9Y5X4 | 0.35% of 360,000 active | inhibition of corepressor binding, % at 3.98 µM | luciferase | AID 602229, 2012;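 active = inhibition above the mean of all tested compounds plus 3 SD, cut at about 70% in these data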;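 also: 0% = DMSO with NR2E3 transfected cells and 100% = cells lacking NR2E3 construct; higher means lower luciferase signal from less NR2E3 corepressor binding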
Rev-erbA mod: modulators of Rev-erb alpha DNA binding, primary screen, biochemical, FITC-DNA, fluorescence polarization, uHTS. activity, % at 10 µM. 0.79% of 370,000 active. Nuclear receptor subfamily 1 group D member 1 (Homo sapiens), P20393. AID 1259318, 2017. Rev-erbα–FITC-DNA binding, 90 min;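 active = activity above about 14%, limit read from the data; passing the limit was not always enough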;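 also: 0% = DMSO wells with 35 nM protein and 100% = DMSO wells with 750 nM protein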
Target sequence (P20393 whole entry, looked up): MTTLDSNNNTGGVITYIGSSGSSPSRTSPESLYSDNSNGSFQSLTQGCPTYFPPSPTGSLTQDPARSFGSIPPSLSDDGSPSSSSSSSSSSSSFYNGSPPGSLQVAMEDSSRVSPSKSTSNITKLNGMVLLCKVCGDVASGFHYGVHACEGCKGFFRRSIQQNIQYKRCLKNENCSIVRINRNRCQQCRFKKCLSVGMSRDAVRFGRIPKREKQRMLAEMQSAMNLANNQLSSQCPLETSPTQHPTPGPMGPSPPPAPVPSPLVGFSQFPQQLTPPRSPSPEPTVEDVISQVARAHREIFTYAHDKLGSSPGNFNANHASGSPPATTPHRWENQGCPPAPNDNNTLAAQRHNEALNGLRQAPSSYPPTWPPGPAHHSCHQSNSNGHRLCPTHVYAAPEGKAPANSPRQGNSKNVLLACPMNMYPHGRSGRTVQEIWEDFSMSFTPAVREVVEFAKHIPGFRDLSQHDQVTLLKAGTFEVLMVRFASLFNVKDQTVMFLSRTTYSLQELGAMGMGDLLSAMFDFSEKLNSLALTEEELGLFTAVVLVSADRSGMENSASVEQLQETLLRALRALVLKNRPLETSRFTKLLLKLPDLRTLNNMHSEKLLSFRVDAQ
Rev-erbA confirm: modulators of Rev-erb alpha DNA binding, confirmation, biochemical, FITC-DNA, fluorescence polarization, single point. shares compounds with Rev-erbA mod. 90 min. activation, % at 25 µM. 61% of 3,000 active;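 active = activation at or above a set limit, or at least 3 SD above the negative control mean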;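 also: 0% = 35 nM protein with DMSO and 100% = 750 nM protein high control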
RORg DNA counter: modulation of RORgamma DNA binding, dose response, counter-screen for Rev-erb alpha modulator project, biochemical, fluorescence polarization, FITC-DNA | purified RORgamma protein-FITC-DNA binding | shares compounds with Rev-erbA mod | 8% of 910 active | IC50, µM;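 active = Compounds whose fitted half-maximal concentration for disrupting protein-DNA binding is below 10 micromolar; the record names Rev-erb in its text, so the target is in doubt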
An asterisk follows results filed as active; i = inactive; . = no result given.

SMILES	PG9 Ab binder	NR2E3 ag-1	NR2E3 ag-2	Rev-erbA mod	Rev-erbA confirm	others
O=S(=O)(NC1CCN(Cc2ccccc2)CC1)c1cccc2cccnc12	.	4	-27	0	.
FC(F)(F)c1ccccc1Cc1c(-c2cccc(Cl)c2)nc2ccc(Cl)cn12	-1	.	4	11	.
COc1cccc(CNc2nc3ccc(C)cc3n3cnnc23)c1	2	-1	-10	26*	7
CN(C)c1ccc2nc3c(=O)[nH]c(=O)nc-3n(CC(O)C(O)C(O)CO)c2c1 (centres undefined)	-14	-9	0	33*	37*	RORg DNA counter=i
O=C(OCCN1CCOCC1)c1ccc(O)cc1	-3	2	-5	14*	2
Clc1ccccc1OCc1nn2c(-c3ccncc3)nnc2s1	1	6	9	4	.
COc1ccc(-c2nnc3ccc(SCC(=O)Nc4nc5ccccc5s4)nn23)cc1OC	-1	0	9	46*	15
CC1CCCC/C1=N\NC(=S)Nc1ccccc1 (centres undefined)	-2	-4	-78	-1	.
CCN(CC)C(=O)C(=O)c1cc(C)n(-c2ccc(F)cc2)c1C	1	1	0	3	.
CCN1CCN(c2ccc(S(=O)(=O)N3CCOCC3)cc2NC(=O)c2ccc(Cl)cc2Cl)CC1	-1	1	-8	-4	.
Oc1ccccc1-c1nc(NCc2ccccc2)c2ccccc2n1	6	2	-13	97*	77*	RORg DNA counter=>40
Cc1ccc(S(=O)(=O)N2C[C@H]3N(C(=O)OC(C)C)N(C(=O)OC(C)C)C[C@H](OC(=O)NCc4ccccc4)[C@@]3(O)C2)cc1	2	.	-29	2	.
CCN(CC)c1ccc(NC(=O)CSc2nnc3nc(C)cc(C)n23)cc1	-10	-3	-15	-2	.
O=C(NCc1ccc(F)cc1)C1CCCN(c2nc3ccsc3c(=O)s2)C1 (centres undefined)	1	-5	-9	20*	17
Cc1nnsc1-c1onc(C)c1C(=O)Nc1cc(Cl)cc(Cl)c1	-1	1	-21	25*	11
COc1ccc(-c2cc(C(=O)NCCCN3CCOCC3)c3ccccc3n2)cc1OC	0	-1	24	5	.
COCC(=O)N1CCC(Oc2ccc(C(=O)NCc3cc(C)no3)cc2)CC1	0	5	18	0	.
COc1ccc(Sc2nc3ccccc3n3c(C(F)(F)F)nnc23)cc1	-5	2	-8	56*	34*	RORg DNA counter=>40
CC(C)Nc1nc(-c2cccnc2)nc(-c2ccc(Cl)cc2)c1C#N	0	2	-26	247*	55*	RORg DNA counter=>40
CCOC(=O)C1=CN(CC)CCC1=O	-3	.	-11	25*	-2
Cc1nn(CCc2nn[nH]n2)c2nc(C(F)(F)F)cc(C(F)(F)F)c12	1	4	-14	4	.
CC(=O)N1CC(C)Sc2ccc(S(=O)(=O)NCc3ccc(F)cc3)cc21 (centres undefined)	1	3	27	0	.
CCN(CC(=O)Nc1ccc(NC(C)=O)cc1)C(=O)c1ccc2c(c1)OCO2	-2	-3	-26	-4	.
CCC(=O)Nc1nnc(SCC(=O)c2ccc3c(c2)Cc2ccccc2-3)s1	7	-9	-39	44*	17*
COC(=O)c1ccccc1NC(=S)NC(=O)c1ccccc1	0	4	33	-2	.
SMILES	PG9 Ab binder	NR2E3 ag-1	NR2E3 ag-2	Rev-erbA mod	Rev-erbA confirm	others
CC(C)Cn1c(=O)c(C(=O)Nc2ccccc2S(N)(=O)=O)c(O)c2ccccc21	4	6	-43	56*	29*
Cc1c(Cl)ccc2c(C(N)=O)cc(-c3ccccn3)nc12	2	-7	2	41*	35*	RORg DNA counter=>40
CCCCCCc1nc2c(=O)[nH]c3ccccc3c2o1	2	1	-22	52*	11
CCN(CC)c1ccc(/C=C(/C#N)C(=O)NC(C)C)o1	-17	-9	-14	19	.
COc1cc2c(cc1NC(=O)C(C)N1CCN(S(=O)(=O)c3ccc(C)c(C)c3)CC1)oc1ccccc12 (centres undefined)	0	0	-21	-2	.
Cc1ccc(NC(=O)c2sc3ncn(CC(=O)N4CCOCC4)c(=O)c3c2C)c(Br)c1	-1	-1	-41	28*	7
CC(=O)N1CCN(C(=O)c2ccc(Cl)c(S(=O)(=O)N3CCCC3)c2)CC1	2	.	32	0	.
CCC(=O)Nc1sc2c(c1C(N)=O)CCN(C(C)=O)C2	0	4	-14	-5	.
CCCCn1c(CCNC(=O)CC)nc2ccccc21	-2	2	-4	-1	.
Cc1cccc(NC(=O)C2CCN(S(=O)(=O)c3cccc4nsnc34)CC2)c1	-1	3	-3	6	.
Cc1ccc(C)c(-n2c(-c3ccc(Br)cc3)csc2=NC(=O)c2ccccc2F)c1	4	-1	-7	38*	49*	RORg DNA counter=>40
NS(=O)(=O)c1ccc(CCNC(=O)c2ccc3c(c2)N(Cc2ccccc2)CCS3)cc1	4	2	-8	39*	13
Cc1cc(=O)n(-c2ccc(C(=O)O)cc2)[nH]1	0	14	-24	2	.
COc1cccc(-c2cc(=O)c3cc(NC(=O)c4ccccc4)ccc3[nH]2)c1	-14	-6	0	26*	10
CC1(Cc2cccc(F)c2)C(=O)Nc2ccc(OC(F)(F)F)cc21 (centres undefined)	0	.	-57	16*	15*
CC(C)(C)c1ccc(Oc2ncccc2NC(=O)c2cccs2)cc1	-1	-5	2	2	.
COc1cc(-c2cc(-c3ccc(N)cc3)[nH]c(=O)c2C#N)cc(OC)c1OC	-1	2	-6	25*	15
COc1ccc(NC(=O)CCNC(=O)c2ccccc2)cc1S(N)(=O)=O	-1	1	-13	-2	.
Cc1ccc(C(=O)n2ccc3ccc(-c4ccc5ccn(Cc6ccc(C#N)cc6)c5c4)cc32)cc1	.	.	.	40*	14*
COc1ccc(Nc2nc(C)nc3c2nnn3Cc2ccccc2Cl)c(OC)c1	-1	0	-12	21*	9
